# According to paper PMC4353613 (Structure (London, England : 1993), 2014):
# Columns and labels:
# [1] = test system: C3aR1 receptor; test: Photoaffinity cross-linking of modified TLQP-21 peptide; type: binding, mouse; details: membranes from 3T3 cells, UV 365 nm 30 min; Figure 1B
# [2] = molecular target: T1, human C3aR1 (Homo sapiens, UniProt Q16581); test: β-arrestin recruitment assay in HTLA cells transfected with the C3aR1 receptor; type: cell-based; details: for EC50 times lower than that of C3a: human C3aR1, relative to C3a
# T1 sequence (Q16581 1-482): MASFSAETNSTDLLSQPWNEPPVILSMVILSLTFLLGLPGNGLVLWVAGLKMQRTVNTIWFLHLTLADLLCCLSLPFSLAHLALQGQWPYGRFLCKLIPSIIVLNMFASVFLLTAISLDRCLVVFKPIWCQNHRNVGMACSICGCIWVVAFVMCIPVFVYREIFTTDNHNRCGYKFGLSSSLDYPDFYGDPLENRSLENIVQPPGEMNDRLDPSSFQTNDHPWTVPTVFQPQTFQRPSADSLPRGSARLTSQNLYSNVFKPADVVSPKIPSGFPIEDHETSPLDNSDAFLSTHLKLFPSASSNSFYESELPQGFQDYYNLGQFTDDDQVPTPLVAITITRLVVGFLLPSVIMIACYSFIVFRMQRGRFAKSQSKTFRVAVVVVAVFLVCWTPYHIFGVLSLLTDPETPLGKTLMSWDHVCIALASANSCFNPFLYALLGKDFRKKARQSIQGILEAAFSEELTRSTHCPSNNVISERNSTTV
# [3] = test system: rat stomach fundus; test: Gastric contraction assay; details: for biological activity in fundus strip contraction: concentrations up to 10μM
# [4] = test system: 3T3L1 adipocytes; test: Lipolysis assay in 3T3L1 adipocytes; type: cell-based, mouse; details: with isoproterenol, 3 hours incubation at 37°C
# Summary of the method: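 Adipocytes at day 8 of differentiation in 6-well plates. Starved 3 h in KRH with 1% BSA, then exposed to test compound with or without agonists/antagonists in KRH with 4% BSA. Media collected and heated at 60°C for 20 min to stop enzyme activity. Cells kept for protein content, or trypsinised for diameter and viability. At least three independent replicates.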
# [5] = test system: AMPK phosphorylation; test: AMPK phosphorylation, western blotting in 3T3L1 adipocytes; type: cell-based, mouse; details: anti-Phospho-AMPK(Thr172) western blot
# Summary of the method: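 3T3-L1 cells from ATCC, differentiated to adipocytes with fetal bovine serum, dexamethasone, methylisobutylxanthine and insulin. Extracts (about 5×10^5 cells) taken up in SDS reducing sample buffer and run on NuPAGE. Primary antibody overnight at 4°C; tubulin as loading probe; peroxidase-coupled donkey secondaries. Semi-quantitative densitometry; ANOVA with Tukey post hoc tests.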
compound,measurement,setting,value
N=C(N)NCCC[C@H](NC(=O)COCC(c1ccccc1)c1ccccc1)C(=O)O [SB290157],cross-linking efficiency of modified TLQP-21 peptide in presence of antagonist,[1],substantial reduction
CC(C)C[C@H](NC(=O)[C@@H](N)[C@@H](C)O)C(=O)N[C@@H](CCC(N)=O)C(=O)N1CCC[C@H]1C(=O)N1CCC[C@H]1C(=O)N[C@@H](C)C(=O)N[C@@H](CO)C(=O)N[C@@H](CO)C(=O)N[C@@H](CCCNC(=N)N)C(=O)N[C@@H](CCCNC(=N)N)C(=O)N[C@@H](CCCNC(=N)N)C(=O)N[C@@H](Cc1c[nH]cn1)C(=O)N[C@@H](Cc1ccccc1)C(=O)N[C@@H](Cc1c[nH]cn1)C(=O)N[C@@H](Cc1c[nH]cn1)C(=O)N[C@@H](C)C(=O)N[C@@H](CC(C)C)C(=O)N1CCC[C@H]1C(=O)N1CCC[C@H]1C(=O)N[C@@H](C)C(=O)N[C@@H](CCCNC(=N)N)C(=O)O [TLQP-21],EC50 times lower than that of C3a,[2],approximately 3 times
CC(C)C[C@H](NC(=O)[C@H](C)NC(=O)[C@H](CO)NC(=O)[C@@H]1CCCN1C(=O)[C@@H]1CCCN1C(=O)[C@H](CCC(N)=O)NC(=O)[C@H](CC(C)C)NC(=O)[C@@H](N)[C@@H](C)O)C(=O)N[C@@H](CCCNC(=N)N)C(=O)N[C@@H](CCCNC(=N)N)C(=O)N[C@@H](CCCNC(=N)N)C(=O)N[C@@H](Cc1c[nH]cn1)C(=O)N[C@@H](Cc1ccc(O)cc1)C(=O)N[C@@H](Cc1c[nH]cn1)C(=O)N[C@@H](Cc1c[nH]cn1)C(=O)N[C@@H](C)C(=O)N[C@@H](CC(C)C)C(=O)N1CCC[C@H]1C(=O)N1CCC[C@H]1C(=O)N[C@@H](CO)C(=O)N[C@@H](CCCNC(=N)N)C(=O)O [human TLQP-21],EC50 times lower than that of C3a,[2],approximately 22 times
"C3a: human C3a peptide, first ligand identified for the C3aR1 [reference compound]",EC50,"[2]; HTLA cells transfected with human C3aR1, Figure 1C",3000 nM
HFHHALPPAR [HFHH-10],biological activity (response) in fundus strip contraction,"[3]; 3μM, compared to mouse TLQP-21",~ 3%
same,biological activity (response) in fundus strip contraction,[3]; 6μM,62%
same,biological activity (response) in fundus strip contraction,[3]; 10μM,75%
TLQPPASSRRR [TLQP-11],biological activity in fundus strip contraction,[3],zero response
TLQPPASSRRRHFHHALAPAR [P18A],biological activity (response) in fundus strip contraction,"[3]; 3μM, compared to mouse TLQP-21",~ 65%
TLQPPASSRRRHFHHALPAAR [P19A],biological activity (response) in fundus strip contraction,"[3]; 3μM, compared to mouse TLQP-21",19%
same,biological activity (response) in fundus strip contraction,[3]; 6μM,35%
TLQPPASSRRRHFHHALPPAA [R21A],biological activity in fundus strip contraction,[3],complete loss of activity
same,block of the activity of a subsequent infusion of TLQP-21 (C3aR1 antagonism),"[3]; fundus strips, mutant given before TLQP-21",does not block
same,potentiation of isoproterenol-induced lipolysis,[4],does not potentiate
same,potentiation of AMPK phosphorylation,[5],does not potentiate
